Laboratory results as given in ChEMBL document CHEMBL3875159, “High-affinity small molecular blockers of mixed lineage leukemia 1 (MLL1)-WDR5 interaction inhibit MLL1 complex H3K4 methyltransferase activity” (Eur J Med Chem, 2016).
Values belong to the compound of their own block, whether it stands above or below them. Activity calls are given as the source filed them. No cut-off for these calls is given here.

What was measured:
[1] = molecular target: T1, WD repeat-containing protein 5 (Homo sapiens, UniProt P61964); experiment: Inhibition of 10mer-Thr-FAM probe binding to human WDR5 after 2 hrs by fluorescence polarization assay
[2] = Antiproliferative activity against human MV4-11 cells harboring MLL-AF4 fusion protein after 72 hrs by CCK8 assay; type: functional, cell-based; settings: MV4-11, 72 h
[3] = molecular target: T1, WD repeat-containing protein 5; experiment: Binding affinity to human WDR5 by isothermal titration calorimetry
[4] = molecular target: MLL1/ASH2L/RBBP5/WDR5 complex (Homo sapiens, UniProt P61964+Q03164+Q15291+Q9UBL3); experiment: Inhibition of recombinant MLL1/ASH2L/RBBP5/WDR5 complex histone methyltransferase activity (unknown origin) by AlphaScreen assay; type: protein-complex assay
[5] = molecular target: T2, Histone-lysine N-methyltransferase 2A/WDR5 (Homo sapiens) (UniProt P61964+Q03164); experiment: Inhibition of MLL1-WDR5 protein-protein interaction in human MV4-11 cells harboring MLL-AF4 fusion protein assessed as inhibition of MLL1 histone methyltransferase activity by measuring reduction in H3K4me1 level at 5 uM after 7 days by Western blot method; type: cell-based
In short: (§1)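 MV4-11 cells were exposed to a range of concentrations for 7 days. H3K4me1 and H3K4me2 were detected by western blotting with β-actin as loading control.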

[6] = molecular target: T2, Histone-lysine N-methyltransferase 2A/WDR5 (Homo sapiens); experiment: Inhibition of MLL1-WDR5 protein-protein interaction in human MV4-11 cells harboring MLL-AF4 fusion protein assessed as inhibition of MLL1 histone methyltransferase activity by measuring reduction in H3K4me2 level after 7 days by Western blot method; type: cell-based; in short: as §1
[7] = molecular target: T2, Histone-lysine N-methyltransferase 2A/WDR5 (Homo sapiens); experiment: Inhibition of MLL1-WDR5 protein-protein interaction in human MV4-11 cells harboring MLL-AF4 fusion protein assessed as inhibition of Hoxa9 gene expression after 7 days by RT-PCR method; type: cell-based
In short: (§2)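 MV4-11 cells were treated with DMSO or 0.625, 1.25, 2.5 or 10 μM compound for 7 days. Hoxa9 and Meis-1 expression was measured by RT-PCR against DMSO control. Significance was tested versus the nontreated blank control.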

[8] = molecular target: T2, Histone-lysine N-methyltransferase 2A/WDR5 (Homo sapiens); experiment: Inhibition of MLL1-WDR5 protein-protein interaction in human MV4-11 cells harboring MLL-AF4 fusion protein assessed as inhibition of Meis-1 gene expression after 7 days by RT-PCR method; type: cell-based; in short: as §2
[9] = molecular target: T2, Histone-lysine N-methyltransferase 2A/WDR5 (Homo sapiens); experiment: Inhibition of MLL1-WDR5 protein-protein interaction in human MV4-11 cells harboring MLL-AF4 fusion protein assessed as inhibition of Hoxa9 gene expression at 2.5 uM after 7 days by RT-PCR method relative to control; type: cell-based
In short: (§3)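 MV4-11 cells treated for 7 days at 0.625, 1.25, 2.5 and 10 μM, with a DMSO control. Hoxa9 and Meis-1 expression was measured by RT-PCR and compared with the untreated blank control group (*p < 0.05, **p < 0.01).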

[10] = molecular target: T2, Histone-lysine N-methyltransferase 2A/WDR5 (Homo sapiens); experiment: Inhibition of MLL1-WDR5 protein-protein interaction in human MV4-11 cells harboring MLL-AF4 fusion protein assessed as inhibition of Hoxa9 gene expression at 10 uM after 7 days by RT-PCR method relative to control; type: cell-based; in short: as §2
[11] = molecular target: T2, Histone-lysine N-methyltransferase 2A/WDR5 (Homo sapiens); experiment: Inhibition of MLL1-WDR5 protein-protein interaction in human MV4-11 cells harboring MLL-AF4 fusion protein assessed as inhibition of Meis-1 gene expression at 2.5 uM after 7 days by RT-PCR method relative to control; type: cell-based; in short: as §3
[12] = molecular target: T2, Histone-lysine N-methyltransferase 2A/WDR5 (Homo sapiens); experiment: Inhibition of MLL1-WDR5 protein-protein interaction in human MV4-11 cells harboring MLL-AF4 fusion protein assessed as inhibition of Meis-1 gene expression at 10 uM after 7 days by RT-PCR method relative to control; type: cell-based; in short: as §2
MV4-11 [13] = experiment: Induction of apoptosis in human MV4-11 cells harboring MLL-AF4 fusion protein after 72 hrs by Annexin-V/propidium iodide staining based flow cytometry; type: functional, cell-based
MV4-11 [14] = experiment: Induction of apoptosis in human MV4-11 cells harboring MLL-AF4 fusion protein assessed as viable cells at 2.5 uM after 72 hrs by Annexin-V/propidium iodide staining based flow cytometry (reference value: 73.8%); type: functional; settings: MV4-11, 72 h, read-out: Activity
MV4-11 [15] = experiment: Induction of apoptosis in human MV4-11 cells harboring MLL-AF4 fusion protein assessed as early apoptotic cells at 2.5 uM after 72 hrs by Annexin-V/propidium iodide staining based flow cytometry (reference value: 4.45%); type: functional
MV4-11 [16] = experiment: Induction of apoptosis in human MV4-11 cells harboring MLL-AF4 fusion protein assessed as late apoptotic cells at 2.5 uM after 72 hrs by Annexin-V/propidium iodide staining based flow cytometry (reference value: 21.6%); type: functional
MV4-11 [17] = experiment: Induction of apoptosis in human MV4-11 cells harboring MLL-AF4 fusion protein assessed as necrotic cells at 2.5 uM after 72 hrs by Annexin-V/propidium iodide staining based flow cytometry (reference value: 0.15%); type: functional
MV4-11 [18] = experiment: Induction of apoptosis in human MV4-11 cells harboring MLL-AF4 fusion protein assessed as viable cells at 5 uM after 72 hrs by Annexin-V/propidium iodide staining based flow cytometry (reference value: 73.8%); type: functional; settings: MV4-11, 72 h, read-out: Activity
MV4-11 [19] = experiment: Induction of apoptosis in human MV4-11 cells harboring MLL-AF4 fusion protein assessed as early apoptotic cells at 5 uM after 72 hrs by Annexin-V/propidium iodide staining based flow cytometry (reference value: 4.45%); type: functional
MV4-11 [20] = experiment: Induction of apoptosis in human MV4-11 cells harboring MLL-AF4 fusion protein assessed as late apoptotic cells at 5 uM after 72 hrs by Annexin-V/propidium iodide staining based flow cytometry (reference value: 21.6%); type: functional
MV4-11 [21] = experiment: Induction of apoptosis in human MV4-11 cells harboring MLL-AF4 fusion protein assessed as necrotic cells at 5 uM after 72 hrs by Annexin-V/propidium iodide staining based flow cytometry (reference value: 0.15%); type: functional
MV4-11 [22] = experiment: Induction of apoptosis in human MV4-11 cells harboring MLL-AF4 fusion protein assessed as viable cells at 10 uM after 72 hrs by Annexin-V/propidium iodide staining based flow cytometry (reference value: 73.8%); type: functional; settings: MV4-11, 72 h, read-out: Activity
MV4-11 [23] = experiment: Induction of apoptosis in human MV4-11 cells harboring MLL-AF4 fusion protein assessed as early apoptotic cells at 10 uM after 72 hrs by Annexin-V/propidium iodide staining based flow cytometry (reference value: 4.45%); type: functional
MV4-11 [24] = experiment: Induction of apoptosis in human MV4-11 cells harboring MLL-AF4 fusion protein assessed as late apoptotic cells at 10 uM after 72 hrs by Annexin-V/propidium iodide staining based flow cytometry (reference value: 21.6%); type: functional
MV4-11 [25] = experiment: Induction of apoptosis in human MV4-11 cells harboring MLL-AF4 fusion protein assessed as necrotic cells at 10 uM after 72 hrs by Annexin-V/propidium iodide staining based flow cytometry (reference value: 0.15%); type: functional

IC50 [1]: 13600 nM
SMILES: CN1CCN(c2ccc(-c3ccc(N)cc3)cc2NC(=O)c2ccc(F)c(N)c2)CC1

IC50 [1]: 422 nM
SMILES: Cc1c(F)c(N)cc(C(=O)Nc2cc(-c3ccc(NC(=O)c4ccccc4)cc3)ccc2N2CCN(C)CC2)c1Cl
IC50 [2]: 5.4 µM

IC50 [1]: 15 nM
SMILES: Cc1c(F)c(N)cc(C(=O)Nc2cc(-c3ccc(NC(=O)C(C)N)cc3)ccc2N2CCN(C)CC2)c1Cl (centres undefined)
IC50 [2]: 11.1 µM

IC50 [1]: 18.2 nM
SMILES: Cc1c(F)c(N)cc(C(=O)Nc2cc(-c3ccncc3)ccc2N2CCN(C)CC2)c1Cl

IC50 [1]: 102 nM
SMILES: Cc1c(F)c(N)cc(C(=O)Nc2cc(-c3ccc(NC(=O)CCNC(=O)OC(C)(C)C)cc3)ccc2N2CCN(C)CC2)c1Cl
IC50 [2]: 4.6 µM

IC50 [1]: 77.1 nM
SMILES: Cc1c(F)c([N+](=O)[O-])cc(C(=O)Nc2cc(-c3ccncc3)ccc2N2CCN(C)CC2)c1Cl

IC50 [1]: 70.1 nM
SMILES: CC(=O)Nc1ccc(-c2ccc(N3CCN(C)CC3)c(NC(=O)c3cc(N)c(F)c(C)c3Cl)c2)cc1
IC50 [2]: 12.5 µM

IC50 [1]: > 20000 nM
SMILES: Cc1c(F)ccc(C(=O)Nc2cc([N+](=O)[O-])ccc2NCCN2CCCC2)c1Cl

IC50 [1]: > 20000 nM
SMILES: Cc1c(F)ccc(C(=O)Nc2cc([N+](=O)[O-])ccc2NCCN)c1Cl

Kd [3]: 202 nM
IC50 [4]: 1650 nM
inhibition [5]: Active
inhibition [6]: Dose-dependent effect
inhibition [7]: Dose-dependent effect
inhibition [8]: Dose-dependent effect
inhibition [9]: 50%
inhibition [10]: 80%
inhibition [11]: 50%
inhibition [12]: 80%
SMILES: Cc1c(F)c(N)cc(C(=O)Nc2cc(-c3ccc(N)cc3)ccc2N2CCN(C)CC2)c1Cl
IC50 [2]: 17.7 µM
Activity (MV4-11 [13]): Dose-dependent effect
viability at 2.5 µM (MV4-11 [14]): 70.9%
Activity (MV4-11 [15]): 5.5%
Activity (MV4-11 [16]): 23.55%
Activity (MV4-11 [17]): 0.05%
viability at 5 µM (MV4-11 [18]): 58.5%
Activity (MV4-11 [19]): 7.95%
Activity (MV4-11 [20]): 33.55%
Activity (MV4-11 [21]): 0%
viability at 10 µM (MV4-11 [22]): 36.3%
Activity (MV4-11 [23]): 13.8%
Activity (MV4-11 [24]): 49.75%
Activity (MV4-11 [25]): 0.15%

IC50 [1]: 198 nM
SMILES: CN1CCN(c2ccc(-c3ccncc3)cc2NC(=O)c2ccc(F)c([N+](=O)[O-])c2)CC1

IC50 [1]: 341 nM
SMILES: Cc1c(F)c(N)cc(C(=O)Nc2cc(-c3ccc(NC(=O)C4CCCCC4)cc3)ccc2N2CCN(C)CC2)c1Cl
IC50 [2]: 3.8 µM

IC50 [1]: 285 nM
SMILES: Cc1c(F)c([N+](=O)[O-])cc(C(=O)Nc2cc(-c3ccc([N+](=O)[O-])cc3)ccc2N2CCN(C)CC2)c1Cl

IC50 [1]: 50.2 nM
SMILES: Cc1c(F)c(N)cc(C(=O)Nc2cc(-c3ccc(NC(=O)CCN)cc3)ccc2N2CCN(C)CC2)c1Cl
IC50 [2]: 25.1 µM

IC50 [1]: 92.5 nM
SMILES: COC(=O)c1ccc(-c2ccc(N3CCN(C)CC3)c(NC(=O)c3cc([N+](=O)[O-])c(F)c(C)c3Cl)c2)cc1

IC50 [1]: 5800 nM
SMILES: CN1CCN(c2ccc(-c3ccncc3)cc2NC(=O)c2ccc(F)c(N)c2)CC1

IC50 [1]: 1550 nM
SMILES: Cc1c(F)c(N)cc(C(=O)Nc2cc(-c3ccc(NC(=O)CNC(=O)OC(C)(C)C)cc3)ccc2N2CCN(C)CC2)c1Cl
IC50 [2]: 4.1 µM

IC50 [1]: 1090 nM
SMILES: CN1CCN(c2ccc(-c3ccc([N+](=O)[O-])cc3)cc2NC(=O)c2ccc(F)c([N+](=O)[O-])c2)CC1

IC50 [1]: 1360 nM
SMILES: CC(=O)Nc1cc(C(=O)Nc2cc(-c3ccncc3)ccc2N2CCN(C)CC2)c(Cl)c(C)c1F
